Active and inactive are the calls of the source. No cut-off for these calls is given here.
Tests used:
Leishmania donovani [1] = assay: Antileishmanial activity against Leishmania donovani MHOM/IN/80/Dd8 amastigotes harboring luciferase reporter gene infected in mouse J774 cells assessed as stimulation of host immunity by measuring change in IL12 level at 50 uM after 48 hrs by ELISA; format: functional, organism-based
Method in brief: (§1)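 Infected J774 macrophages (24 h infection) were treated with 50 μM compound for 48 h. Culture supernatants were assayed by ELISA for TNF-α and IL-12 (Th1) and for TGF-β and IL-10 (Th2), compared with infected untreated cells.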

Leishmania donovani [2] = assay: Antileishmanial activity against Leishmania donovani MHOM/IN/80/Dd8 amastigotes harboring luciferase reporter gene infected in mouse J774 cells assessed as stimulation of host immunity by measuring change in TGFbeta level at 50 uM after 48 hrs by ELISA; format: functional, organism-based; method in brief: as §1
Leishmania donovani [3] = assay: Antileishmanial activity against Leishmania donovani MHOM/IN/80/Dd8 amastigotes harboring luciferase reporter gene infected in mouse J774 cells assessed as stimulation of host immunity by measuring change in IL10 level at 50 uM after 48 hrs by ELISA; format: functional, organism-based; method in brief: as §1
Leishmania donovani [4] = assay: Induction of plasma membrane permeabilization in Leishmania donovani MHOM/IN/80/Dd8 promastigotes assessed as increase in fluorescence at MIC measured after 4 hrs by sytox green dye based flow cytometry relative to 0.1 % triton-X 100; format: functional
Leishmania donovani [5] = assay: Induction of plasma membrane permeabilization in Leishmania donovani MHOM/IN/80/Dd8 promastigotes assessed as non specific pore formation at MIC measured after 4 hrs by sytox green dye based flow cytometry; format: functional, organism-based
Leishmania donovani [6] = assay: Induction of apoptosis in Leishmania donovani MHOM/IN/80/Dd8 promastigotes assessed as late apoptotic cells at 50 uM measured after 12 hrs by Annexin V-FITC/propidium iodide staining based assay (reference value: 0.46%); format: functional
Leishmania donovani [7] = assay: Induction of apoptosis in Leishmania donovani MHOM/IN/80/Dd8 promastigotes assessed as early apoptotic cells at 50 uM measured after 24 hrs by Annexin V-FITC/propidium iodide staining based assay (reference value: 6.91%); format: functional
Leishmania donovani [8] = assay: Induction of apoptosis in Leishmania donovani MHOM/IN/80/Dd8 promastigotes assessed as late apoptotic cells at 50 uM measured after 24 hrs by Annexin V-FITC/propidium iodide staining based assay (reference value: 0.46%); format: functional
Leishmania donovani [9] = assay: Induction of apoptosis in Leishmania donovani MHOM/IN/80/Dd8 promastigotes assessed as early apoptotic cells at 50 uM measured after 48 hrs by Annexin V-FITC/propidium iodide staining based assay (reference value: 6.91%); format: functional
Leishmania donovani [10] = assay: Induction of apoptosis in Leishmania donovani MHOM/IN/80/Dd8 promastigotes assessed as DNA fragmentation at 50 uM after 48 hrs by TUNEL staining-based confocal microscopic analysis; format: functional, organism-based
Method in brief: (§2)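 Log-phase promastigotes (1 × 10^5) were treated with 50 μM compound or 0.1% DMSO vehicle for 48 h. DNA fragmentation was labelled with an APO-BrdU TUNEL kit with PI counterstain. Cells were imaged by phase-contrast and fluorescence microscopy.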

Leishmania donovani [11] = assay: Induction of apoptosis in Leishmania donovani MHOM/IN/80/Dd8 promastigotes assessed as DNA fragmentation at 50 uM after 48 hrs by TUNEL staining-based fluorescence assay; format: functional, organism-based; method in brief: as §2
Leishmania donovani [12] = assay: (§3) Induction of apoptosis in Leishmania donovani MHOM/IN/80/Dd8 promastigotes assessed as increase in meta-caspase activity at 50 uM using BOC-GRR-AMC as substrate preincubated for 1 hr followed by substrate addition and measured after 2 hrs in presence of meta-caspase inhibitor antipain by fluorometric assay; format: functional, organism-based
Method in brief: (§4)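 Log-phase promastigotes were pretreated for 1 h with antipain (1 μM) or zVAD-fmk (100 μM), then exposed to 50 μM compound or 0.1% DMSO. Metacaspase activity in lysates was read with fluorogenic BOC-GRR-AMC and expressed as RFU per mg protein.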

Leishmania donovani [13] = assay: Induction of morphological changes in Leishmania donovani MHOM/IN/80/Dd8 promastigotes assessed as appearance of round shape parasite at 50 uM after 48 hrs by bright field microscopic analysis; format: functional, organism-based
Leishmania donovani [14] = assay: as §3, with “of caspase” for “of meta-caspase”, “inhibitor zVAD-fmk” for “inhibitor antipain”; format: functional, organism-based; method in brief: as §4
Leishmania donovani [15] = assay: Induction of apoptosis in Leishmania donovani MHOM/IN/80/Dd8 promastigotes assessed as increase in meta-caspase activity at 50 uM using BOC-GRR-AMC as substrate preincubated for 1 hr followed by substrate addition and measured after 2 hrs by fluorometric assay relative to control; format: functional
Method in brief: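 Log-phase promastigotes treated with 50 μM for 24 and 48 h, with or without 1 h pretreatment with antipain (1 μM) or zVAD-fmk (100 μM). Vehicle control was 0.1% DMSO. Metacaspase activity in cell lysates measured with fluorogenic BOC-GRR-AMC, given as relative fluorescence units per mg protein.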

Leishmania donovani [16] = assay: Induction of mitochondrial potential loss in Leishmania donovani MHOM/IN/80/Dd8 promastigotes assessed as shift in red to green fluorescence at 50 uM after 24 hrs by JC1 dye-based flow cytometry (reference value: 7.37%); format: functional
Method in brief: (§5)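 Exponential-phase promastigotes were incubated with 50 μM compound for 6−48 h, or 0.1% DMSO vehicle. CCCP (50 μM) served as positive control. After JC-1 staining, the red-to-green fluorescence shift was measured by flow cytometry.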

Leishmania donovani [17] = assay: Induction of mitochondrial potential loss in Leishmania donovani MHOM/IN/80/Dd8 promastigotes assessed as shift in red to green fluorescence at 50 uM after 48 hrs by JC1 dye-based flow cytometry (reference value: 7.37%); format: functional; method in brief: as §5
Leishmania donovani [18] = assay: Induction of mitochondrial membrane disruption in Leishmania donovani MHOM/IN/80/Dd8 promastigotes assessed as increase in cytochrome c release from mitochondria to cytosol at 50 uM measured after 6 to 48 hrs by immunoblot analysis; format: functional, organism-based
Method in brief: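 Promastigotes were treated with 50 μM compound for 6−48 h, or 0.1% DMSO for 48 h. Mitochondrial and cytosolic fractions were immunoblotted for cytochrome c, with COX-IV and β-tubulin as fraction loading controls.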

Leishmania donovani [19] = assay: Induction of mitochondrial membrane disruption in Leishmania donovani MHOM/IN/80/Dd8 promastigotes assessed as reduction in intracellular ATP level at 50 uM measured after 6 to 48 hrs by luciferase-based assay relative to control; format: functional
Method in brief: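 Promastigotes were incubated with 0.1% DMSO or 50 μM compound for 6−48 h. Cytosolic ATP was quantified by bioluminescence assay. At least 3 independent experiments in duplicate.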

Leishmania donovani [20] = assay: Induction of reactive oxygen species generation in Leishmania donovani MHOM/IN/80/Dd8 promastigotes at 50 uM measured after 48 hrs by H2DCFDA probe-based flow cytometry (reference value: 7%); format: functional
[21] = Half life in BALB/c mouse at 50 mg/kg, po administered via gavage by LC-MS/MS analysis; format: ADME, organism-based; conditions: in vivo
[22] = Tmax in BALB/c mouse at 50 mg/kg, po administered via gavage by LC-MS/MS analysis; format: ADME, organism-based; conditions: in vivo
[23] = Cmax in BALB/c mouse at 50 mg/kg, po administered via gavage by LC-MS/MS analysis; format: ADME, organism-based; parameters: dose 50 mg/kg, route oral; conditions: in vivo
[24] = AUC (0 to 48 hrs) in BALB/c mouse at 50 mg/kg, po administered via gavage by LC-MS/MS analysis; format: ADME, organism-based; parameters: time < 48 hr, dose 50 mg/kg, route oral; conditions: in vivo
[25] = AUC (0 to infinity) in BALB/c mouse at 50 mg/kg, po administered via gavage by LC-MS/MS analysis; format: ADME, organism-based; parameters: dose 50 mg/kg, time infinity, route oral; conditions: in vivo

Cc1cc(-c2ccc(OCCn3c([N+](=O)[O-])cnc3C)cc2)nc2ccccc12
Activity (Leishmania donovani [1]): inactive
Activity (Leishmania donovani [2]): inactive
Activity (Leishmania donovani [3]): inactive
Activity (Leishmania donovani [4]): 3.63%
Activity (Leishmania donovani [5]): inactive
Activity (Leishmania donovani [6]): 20.59%
Activity (Leishmania donovani [7]): 4.04%
Activity (Leishmania donovani [8]): 48.14%
Activity (Leishmania donovani [9]): 18.07%
Activity (Leishmania donovani [10]): Active
Activity (Leishmania donovani [11]): Active
inhibition (Leishmania donovani [12]): inactive
Activity (Leishmania donovani [13]): Active
inhibition (Leishmania donovani [14]): Active
fold change (FC) (Leishmania donovani [15]): 3.8
Activity (Leishmania donovani [16]): 54.18%
Activity (Leishmania donovani [17]): 68.76%
Activity (Leishmania donovani [18]): Active
Imax (Leishmania donovani [19]): >67%
Activity (Leishmania donovani [20]): 58.2%
half-life [21]: 4.02 h
Tmax [22]: 0.75 h
Cmax [23]: 6860 ng/mL
AUC(0-t) at 48 h [24]: 18200 ng·h/mL
AUC(0-inf) [25]: 18200 ng·h/mL
